Experiments:
Assay type in all cases: functional
MOLT-4 = experiment: Growth inhibition of human MOLT4 cells at 10 uM after 48 hrs; conditions: MOLT-4, 48 h, read-out: GI
How it was run: (§1)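 Single-dose primary screen in the NCI 60 human tumour cell line panel, run at the NCI facility. The panel covers nine subpanels: leukaemia, non-small cell lung, colon, CNS, melanoma, ovarian, renal, prostate and breast. Read-out was percent growth of treated cells, shown as a mean graph and reported as percent growth inhibition.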

NCI-H23 = experiment: Growth inhibition of human NCI-H23 cells at 10 uM after 48 hrs; conditions: NCI-H23, 48 h, read-out: GI; how it was run: as §1
SNB-19 = experiment: Growth inhibition of human SNB19 cells at 10 uM after 48 hrs; conditions: SNB-19, 48 h, read-out: GI
How it was run: (§2)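 NCI 60-cell-line disease-oriented human tumor panel, single-dose primary screen at 10 µM. Data given as mean-graph percent growth of treated cells, reported as percent growth inhibition (GI %).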

SK-MEL-28 = experiment: Growth inhibition of human SK-MEL-28 cells at 10 uM after 48 hrs; conditions: SK-MEL-28, 48 h, read-out: GI; how it was run: as §2
NCI-H226 = experiment: Growth inhibition of human NCI-H226 cells at 10 uM after 48 hrs; conditions: NCI-H226, 48 h, read-out: GI; how it was run: as §1
CCRF-CEM = experiment: Growth inhibition of human CCRF-CEM cells at 10 uM after 48 hrs; conditions: read-out: GI; how it was run: as §1
SK-OV-3 = experiment: Growth inhibition of human SKOV3 cells at 10 uM after 48 hrs; conditions: SK-OV-3, 48 h, read-out: GI; how it was run: as §2
A549 = experiment: Growth inhibition of human A549 cells at 10 uM after 48 hrs; conditions: A549, 48 h, read-out: GI; how it was run: as §1
SR = experiment: Growth inhibition of human SR cells at 10 uM after 48 hrs; conditions: read-out: GI; how it was run: as §2
[1] = Growth inhibition of human NCI-ADR-RES cells at 10 uM after 48 hrs; conditions: read-out: GI; how it was run: as §1
MCF7 = experiment: Growth inhibition of human MCF7 cells at 10 uM after 48 hrs; conditions: MCF7, 48 h, read-out: GI; how it was run: as §1
SNB-75 = experiment: Growth inhibition of human SNB75 cells at 10 uM after 48 hrs; conditions: SNB-75, 48 h, read-out: GI; how it was run: as §2
PC-3 = experiment: Growth inhibition of human PC3 cells at 10 uM after 48 hrs; conditions: PC-3, 48 h, read-out: GI; how it was run: as §1
[2] = Growth inhibition of human OVCAR5 cells at 10 uM after 48 hrs; conditions: OVCAR-5, 48 h, read-out: GI; how it was run: as §1
MDA-MB-231 = experiment: Growth inhibition of human MDA-MB-231 cells at 10 uM after 48 hrs; conditions: MDA-MB-231, 48 h, read-out: GI; how it was run: as §1
OVCAR-8 = experiment: Growth inhibition of human OVCAR8 cells at 10 uM after 48 hrs; conditions: OVCAR-8, 48 h, read-out: GI; how it was run: as §1
DU-145 = experiment: Growth inhibition of human DU145 cells at 10 uM after 48 hrs; conditions: DU-145, 48 h, read-out: GI; how it was run: as §1
SF-268 = experiment: Growth inhibition of human SF268 cells at 10 uM after 48 hrs; conditions: SF-268, 48 h, read-out: GI; how it was run: as §2
MDA-MB-435 = experiment: Growth inhibition of human MDA-MB-435 cells at 10 uM after 48 hrs; conditions: MDA-MB-435, 48 h, read-out: GI; how it was run: as §1
[3] = Growth inhibition of human OVCAR4 cells at 10 uM after 48 hrs; conditions: OVCAR-4, 48 h, read-out: GI; how it was run: as §1
HT-29 = experiment: Growth inhibition of human HT-29 cells at 10 uM after 48 hrs; conditions: HT-29, 48 h, read-out: GI; how it was run: as §1
[4] = Growth inhibition of human EKVX cells at 10 uM after 48 hrs; conditions: read-out: GI; how it was run: as §1
K562 = experiment: Growth inhibition of human K562 cells at 10 uM after 48 hrs; conditions: K562, 48 h, read-out: GI; how it was run: as §1
ACHN = experiment: Growth inhibition of human ACHN cells at 10 uM after 48 hrs; conditions: read-out: GI; how it was run: as §1
SK-MEL-5 = experiment: Growth inhibition of human SK-MEL-5 cells at 10 uM after 48 hrs; conditions: SK-MEL-5, 48 h, read-out: GI; how it was run: as §2
SN12C = experiment: Growth inhibition of human SN12C cells at 10 uM after 48 hrs; conditions: read-out: GI; how it was run: as §2
[5] = Growth inhibition of human HOP92 cells at 10 uM after 48 hrs; conditions: HOP-92, 48 h, read-out: GI; how it was run: as §1
COLO 205 = experiment: Growth inhibition of human COLO205 cells at 10 uM after 48 hrs; conditions: COLO 205, 48 h, read-out: GI; how it was run: as §1
[6] = Growth inhibition of human UO31 cells at 10 uM after 48 hrs; conditions: UO-31, 48 h, read-out: GI; how it was run: as §2
NCI-H322M = experiment: Growth inhibition of human NCI-H322M cells at 10 uM after 48 hrs; conditions: read-out: GI; how it was run: as §1
[7] = Growth inhibition of human Hs 578T cells at 10 uM after 48 hrs; conditions: read-out: GI; how it was run: as §1
[8] = Growth inhibition of human RXF393 cells at 10 uM after 48 hrs; conditions: RXF 393, 48 h, read-out: GI; how it was run: as §1
BT-549 = experiment: Growth inhibition of human BT549 cells at 10 uM after 48 hrs; conditions: BT-549, 48 h, read-out: GI; how it was run: as §1
786-0 = experiment: Growth inhibition of human 786-0 cells at 10 uM after 48 hrs; conditions: 786-0, 48 h, read-out: GI; how it was run: as §1
CAKI-1 = experiment: Growth inhibition of human CAKI-1 cells at 10 uM after 48 hrs; conditions: CAKI-1, 48 h, read-out: GI; how it was run: as §1
[9] = Growth inhibition of human SF539 cells at 10 uM after 48 hrs; conditions: SF-539, 48 h, read-out: GI; how it was run: as §2
TK-10 = experiment: Growth inhibition of human TK10 cells at 10 uM after 48 hrs; conditions: TK-10, 48 h, read-out: GI; how it was run: as §2
Malme-3M = experiment: Growth inhibition of human MALME-3M cells at 10 uM after 48 hrs; conditions: read-out: GI; how it was run: as §1
T47D = experiment: Growth inhibition of human T47D cells at 10 uM after 48 hrs; conditions: read-out: GI; how it was run: as §2
OVCAR-3 = experiment: Growth inhibition of human OVCAR3 cells at 10 uM after 48 hrs; conditions: OVCAR-3, 48 h, read-out: GI; how it was run: as §1

Row | Compound | inhibition of growth at 10 µM (MOLT-4) [%] | inhibition of growth at 10 µM (NCI-H23) [%] | inhibition of growth at 10 µM (SNB-19) [%] | inhibition of growth at 10 µM (SK-MEL-28) [%] | inhibition of growth at 10 µM (NCI-H226) [%] | inhibition of growth at 10 µM (CCRF-CEM) [%] | inhibition of growth at 10 µM (SK-OV-3) [%] | inhibition of growth at 10 µM (A549) [%] | inhibition of growth at 10 µM (SR) [%] | inhibition of growth at 10 µM [1] [%] | inhibition of growth at 10 µM (MCF7) [%] | inhibition of growth at 10 µM (SNB-75) [%] | inhibition of growth at 10 µM (PC-3) [%] | inhibition of growth at 10 µM [2] [%] | inhibition of growth at 10 µM (MDA-MB-231) [%] | inhibition of growth at 10 µM (OVCAR-8) [%] | inhibition of growth at 10 µM (DU-145) [%] | inhibition of growth at 10 µM (SF-268) [%] | inhibition of growth at 10 µM (MDA-MB-435) [%] | inhibition of growth at 10 µM [3] [%] | also measured
1 | COc1ccc(/C=C2\CCCc3c2nc(C)nc3-c2ccc(OC)cc2)cc1 | < 30 | < 30 | < 30 | < 30 | < 30 | < 30 | < 30 | < 30 | < 30 | < 30 | < 30 | < 30 | < 30 | < 30 | < 30 | < 30 | < 30 | < 30 | 40.5 | < 30 | inhibition of growth at 10 µM (HT-29): < 30%; inhibition of growth at 10 µM [4]: < 30%; inhibition of growth at 10 µM (K562): < 30%; inhibition of growth at 10 µM (ACHN): < 30%; inhibition of growth at 10 µM (SK-MEL-5): < 30%; inhibition of growth at 10 µM (SN12C): < 30%; inhibition of growth at 10 µM [5]: < 30%; inhibition of growth at 10 µM (COLO 205): < 30%; inhibition of growth at 10 µM [6]: < 30%; inhibition of growth at 10 µM (NCI-H322M): < 30%; inhibition of growth at 10 µM [7]: < 30%; inhibition of growth at 10 µM [8]: < 30%; inhibition of growth at 10 µM (BT-549): < 30%; inhibition of growth at 10 µM (786-0): < 30%; inhibition of growth at 10 µM (CAKI-1): < 30%; inhibition of growth at 10 µM [9]: < 30%; inhibition of growth at 10 µM (TK-10): < 30%; inhibition of growth at 10 µM (Malme-3M): < 30%; inhibition of growth at 10 µM (T47D): < 30%; inhibition of growth at 10 µM (OVCAR-3): < 30%
2 | COc1ccc(/C=C2\CCCc3c2nc(N)nc3-c2ccc(OC)cc2)cc1 | < 30 | < 30 | < 30 | < 30 | < 30 | < 30 | < 30 | < 30 | < 30 | < 30 | < 30 | < 30 | < 30 | < 30 | < 30 | < 30 | < 30 | < 30 | < 30 | < 30 | inhibition of growth at 10 µM (HT-29): < 30%; inhibition of growth at 10 µM [4]: < 30%; inhibition of growth at 10 µM (K562): < 30%; inhibition of growth at 10 µM (ACHN): < 30%; inhibition of growth at 10 µM (SK-MEL-5): 43.8%; inhibition of growth at 10 µM (SN12C): < 30%; inhibition of growth at 10 µM [5]: 31.4%; inhibition of growth at 10 µM (COLO 205): < 30%; inhibition of growth at 10 µM [6]: < 30%; inhibition of growth at 10 µM (NCI-H322M): < 30%; inhibition of growth at 10 µM [7]: < 30%; inhibition of growth at 10 µM [8]: < 30%; inhibition of growth at 10 µM (BT-549): < 30%; inhibition of growth at 10 µM (786-0): < 30%; inhibition of growth at 10 µM (CAKI-1): < 30%; inhibition of growth at 10 µM [9]: < 30%; inhibition of growth at 10 µM (TK-10): < 30%; inhibition of growth at 10 µM (Malme-3M): < 30%; inhibition of growth at 10 µM (T47D): < 30%; inhibition of growth at 10 µM (OVCAR-3): < 30%
